Data: ChEMBL document CHEMBL3232983, “Discovery of 2-iminobenzimidazoles as potent hepatitis C virus inhibitors with a novel mechanism of action” (Eur J Med Chem, 2014)
The source made the active and inactive calls. No cut-off for these calls is given here.

Columns and labels:
Hepatitis C virus [1] = test: Antiviral activity against cell culture derived Hepatitis C virus expressing NS5A-GFP fusion protein infected in human HuH7 cells assessed as infection rate preincubated for 2 hrs followed by viral inoculation measured after 72 hrs by HTS assay; format: functional, organism-based, Hepacivirus hominis; details: Huh-7
Outline: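 Naïve Huh-7 cells were exposed to serially diluted compound and inoculated with cell-culture-adapted HCVcc 2 h later. Infection rate was read at 72 h post-infection. EC50 came from 10-point dose-response curves run in duplicate with quadruplicate measurements, fitted by non-linear regression.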

[2] = Cytotoxicity against human HuH7 cells after 72 hrs by Hoechst 33342 staining-based confocal microscopic analysis; format: cell-based, Huh-7
Outline: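 Naïve Huh-7 cells in the HCVcc format were compound-treated for 2 h, then infected. Cytotoxicity was determined at 72 h post-infection. CC50 came from 10-point dose-response curves in duplicate with quadruplicate measurements, fitted by non-linear regression.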

[3] = Selectivity index, ratio of CC50 for human HuH7 cells to EC50 for cell culture derived Hepatitis C virus; format: toxicity, cell-based, Huh-7; details: read-out: Ratio CC50/EC50
Outline: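 SI is CC50/EC50. Both values come from the same HCVcc assay in naïve Huh-7 cells: compound added 2 h before HCVcc inoculation, infection and cytotoxicity read at 72 h. Each was derived from 10-point dose-response curves in duplicate with quadruplicate measurements.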

[4] = Half life in human liver microsomes at 2 uM; format: ADME
Outline: (§1)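 Compound at 2 µM final (0.02% DMSO) was incubated with 0.5 mg/mL liver microsomes in potassium phosphate buffer. Human microsomes were a mixed-gender pool of 200 donors; rat microsomes were from males. Half-life is reported in minutes.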

[5] = Half life in rat liver microsomes at 2 uM; format: ADME; outline: as §1
Hepatitis C virus [6] = test: Antiviral activity against Hepatitis C virus infected in human HuH7.5 cells assessed as inhibition of viral RNA replication after 72 hrs; format: functional, organism-based; details: Hepacivirus hominis; Huh-7
Outline: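 Transiently transfected Huh-7.5 producer cells carrying full-length HCV RNA genomes were plated and left overnight at 37 °C. They were then treated with increasing compound concentrations at 37 °C for 48 h and washed. Viral RNA replication and cytotoxicity in the producer cells were read at 72 h post compound treatment. Data were normalized to the 1% DMSO control, set as 0% inhibition.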

Hepatitis C virus [7] = test: Antiviral activity against Hepatitis C virus infected in human HuH7.5 cells assessed as reduction of secreted infectious viral particles incubated for 48 hrs followed by compound washout measured after 24 hrs; format: functional, organism-based; details: Hepacivirus hominis; Huh-7
Outline: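 Supernatant-transfer (late-stage) assay. Transfected Huh-7.5 producer cells were treated with serially diluted compound at 37 °C for 48 h, then washed. Supernatant was collected 24 h after the wash, clarified by centrifugation and put onto naïve Huh-7 target cells. HCV RNA replication in the target cells was read at 72 h post inoculation and normalized to the 1% DMSO control (0% inhibition).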

Hepatitis C virus [8] = test: Antiviral activity against Hepatitis C virus pseudotyped lentiviral particle expressing E1/E2 glycoproteins assessed as inhibition of viral attachment and internalization in human HuH7 cells at 3.3 uM preincubated for 1 hr followed by viral inoculation measured after 72 hrs GFP reporter gene assay; format: functional, organism-based; details: Hepacivirus hominis, Huh-7
Outline: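 Huh-7 target cells were pretreated with 3.3 µM compound for 1 h. Supernatants were replaced at 12 h. GFP expression was scored by confocal microscopy at 72 h post inoculation and normalized to 1% DMSO. Triplicates with quadruple measurements (n = 12).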

[9] = tested on: Vesicular stomatitis virus; test: Antiviral activity against Vesicular stomatitis virus pseudotyped particle expressing glycoproteins assessed as inhibition of viral attachment and internalization in human HuH7 cells at 3.3 uM preincubated for 1 hr followed by viral inoculation measured after 72 hrs GFP reporter gene assay; format: functional, organism-based; details: Huh-7
Outline: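 Supernatant replaced at 12 h. At 72 h post inoculation, GFP expression was read by confocal microscopy at 20x. Data normalized to 1% DMSO control (0% inhibition). Triplicates with quadruple measurements (n = 12).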

SMILES	EC50 (Hepatitis C virus [1]) [nM]	CC50 at 72 h [2] [nM]	selectivity ratio [3]	half-life at 2 µM [4] [h]	half-life at 2 µM [5] [h]	inhibition (Hepatitis C virus [6])	Activity (Hepatitis C virus [7])	inhibition (Hepatitis C virus [8])	inhibition [9]
Cn1c(=N)n(CC(=O)c2ccc(C(C)(C)C)cc2)c2ccccc21	79	8900	113						
Br.Cn1c(=N)n(CCOc2ccc(Cl)cc2)c2ccccc21	16	7600	475	> 1	0.225	Active	Dose-dependent effect	Active	inactive
Nc1nc2ccccc2n1CCOc1ccc(Cl)cc1	4000	8900							
CCc1ccc(Cn2c(=N)n(C)c3ccccc32)cc1	460	5800	12.6						
Cn1c(=N)n(Cc2ccc(C(C)(C)C)cc2)c2ccccc21	170	5900	34.7						
Br.Cc1ccc2c(c1)n(C)c(=N)n2CCOc1ccc(Cl)cc1	1	2900	2900	> 1	0.145				
Br.Cn1c(=N)n(CCOc2ccc(Cl)cc2)c2cccc(Cl)c21	3.3	1500	455	> 1	> 1				
Br.Cn1c(=N)n(CCOc2ccc(Cl)cc2)c2ccc(Cl)cc21	11	4100	373	> 1	> 1				
CCc1cn2c3ccccc3n(CCOc3ccc(Cl)cc3)c2n1	6000	20000							
Clc1ccc(OCCN2C3=NCCN3c3ccccc32)cc1	50	20000							
Br.Cc1cccc2c1n(C)c(=N)n2CCOc1ccc(Cl)cc1	130	15000	115	> 1	0.41				
CCc1ccc(OCCn2c(=N)n(C)c3ccccc32)cc1	50	8900	178						
Cn1c(=N)n(CC(=O)c2ccc(Cl)cc2)c2ccccc21	73	20000	274						
Br.Cc1ccc2c(c1)n(CCOc1ccc(Cl)cc1)c(=N)n2C	90	10600	118	> 1	0.3				
Br.Cn1c(=N)n(CCOc2ccc(Cl)cc2)c2c(Cl)cccc21	9.7	4300	443	> 1	0.623				
Br.Cn1c(=N)n(CCOc2ccc(Cl)cc2)c2cc(Cl)ccc21	40	9840	246	> 1	> 1				
CCc1ccc(C(=O)Cn2c(=N)n(C)c3ccccc32)cc1	380	9500	25						
Cn1c(=N)n(CCOc2ccc(-c3ccccc3)cc2)c2ccccc21	200	3400	17						
Cn1c(=N)n(Cc2ccc(-c3ccccc3)cc2)c2ccccc21	220	2600	11.8						
Cn1c(=N)n(CC(=O)c2ccc3ccccc3c2)c2ccccc21	340	4500	13						
Cn1c(=NC#N)n(CCOc2ccc(Cl)cc2)c2ccc(Cl)c(Cl)c21	> 20000	> 20000							
Cn1c(=N)n(CCOc2ccc(C(C)(C)C)cc2)c2ccccc21	45	2800	62						
CCC(=O)Cn1c(=N)n(CCOc2ccc(Cl)cc2)c2ccccc21	2300	8500							
